# Measured values from ChEMBL document CHEMBL1122045, “Synthesis and pharmacological evaluation of reduced diastereoisomeric and quaternary ammonium derivatives of calcium antagonistic (methylenedioxy)indenes on the isolated rat aorta” (J Med Chem, 1982).
# Legend:
# Rattus norvegicus [1] = organism: Rattus norvegicus; assay: Evaluated for its potency (IC 50) against potassium Chloride (KCl) (at a dose level of 40 mM) induced aortic contractions in male Sprague-Dawley rats.; type: functional; details: Aorta
# Outline: (§1)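 Thoracic aorta segments (2.5 cm) from male Sprague–Dawley rats (250–300 g) were equilibrated 1–1.5 h, then contracted with NE 1×10^-7 M or KCl 40 mM, final bath levels. Compound was added in rising concentrations, up to 30 min per step. Tension was taken as % of pre-drug control, fatigue-adjusted. Per-tissue probit transform with linear regression gave IC50.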
# Rattus norvegicus [2] = organism: Rattus norvegicus; assay: Evaluated for its potency against norepinephrine (NE) (at a dose level of 10 E-7 M) induced aortic contractions in male Sprague-Dawley rats.; type: functional; details: Aorta; outline: as §1
Structure (SMILES),IC50 (Rattus norvegicus [1]) [µM],IC50 (Rattus norvegicus [2]) [µM]
CCCCC1=Cc2cc3c(cc2C1N(C)C)OCO3 (stereo not given),20.3,74.1
CCC[C@@H]1Cc2cc3c(cc2[C@H]1N(C)C)OCO3,98.9,383
CCCC[C@@H]1Cc2cc3c(cc2[C@H]1N(C)C)OCO3,31.1,151
CCCC[C@@H]1Cc2cc3c(cc2[C@@H]1N(C)C)OCO3,17.4,37.9
CCC[C@@H]1Cc2cc3c(cc2[C@@H]1N(C)C)OCO3,30,59.4
CCCC1=Cc2cc3c(cc2C1N(C)C)OCO3 (stereo not given),21.4,78.2
CCCC1=Cc2cc3c(cc2C1[N+](C)(C)C)OCO3 (stereo not given),547,382
CCCCC1=Cc2cc3c(cc2C1[N+](C)(C)C)OCO3 (stereo not given),169,128
CCC[C@@H]1Cc2cc3c(cc2[C@@H]1[N+](C)(C)C)OCO3,871,1020
CCCC[C@@H]1Cc2cc3c(cc2[C@@H]1[N+](C)(C)C)OCO3,175,281
